ChEMBL document CHEMBL2417469, “Synthesis of novel analogs of 2-pyrazoline obtained from [(7-chloroquinolin-4-yl)amino]chalcones and hydrazine as potential antitumor and antimalarial agents” (Eur J Med Chem, 2013)

How the values were obtained:
Format in all cases: functional
[1] = test system: Plasmodium falciparum; experiment: Antimalarial activity against Plasmodium falciparum NF54 infected in human serum at 20 ug/ml after 48 hrs by fluorometric method
Summary of the method: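 Asynchronous P. falciparum NF54 at 1.5–2% parasitemia, 5% hematocrit in RPMI with 10% human serum, exposed 48 h at 37 °C under 90% N2/5% CO2/5% O2 at the stated concentration; parasite DNA stained with ethidium bromide after proteinase K lysis; viability % = (Flu treated − medium)/(Flu untreated − medium) ×100; triplicate.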

[2] = test system: MDA-MB-468; experiment: Cytotoxicity against human MDA-MB-468 cells after 48 hrs by SRB assay; settings: MDA-MB-468, 48 h
Summary of the method: (§1)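 NCI 60-cell-line screen. Cells preincubated 24 h at 37 °C, 5% CO2; time-zero plates TCA-fixed. Compounds dissolved in DMSO and tested at five concentrations (100, 10, 1.0, 0.1, 0.01 µM) for 48 h continuous exposure. Adherent cells fixed with cold TCA (10% final), then SRB stained; absorbance at 515 nm. GI50, TGI and LC50 calculated from growth relative to time-zero and untreated controls.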

[3] = test system: BT-549; experiment: Cytotoxicity against human BT549 cells after 48 hrs by SRB assay; settings: BT-549, 48 h; summary of the method: as §1
[4] = test system: T47D; experiment: Cytotoxicity against human T47D cells after 48 hrs by SRB assay
Summary of the method: (§2)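 NCI 60-cell screen. Cells grew 24 h (37 °C, 5% CO2) before compound was added. Compounds were in DMSO and diluted in medium with gentamicin, then tested at five levels (100, 10, 1.0, 0.1, 0.01 µM) with 48 h continuous exposure. Adherent cells were fixed with TCA (10% final) and stained with 0.4% SRB, absorbance read at 515 nm. A time-zero plate was included. LC50 is the concentration giving 50% loss of protein relative to time zero.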

[5] = test system: SN12C; experiment: Cytotoxicity against human SN12C cells after 48 hrs by SRB assay; summary of the method: as §1
[6] = test system: CAKI-1; experiment: Cytotoxicity against human Caki1 cells after 48 hrs by SRB assay; settings: CAKI-1, 48 h; summary of the method: as §1
[7] = test system: RXF 393; experiment: Cytotoxicity against human RXF393 cells after 48 hrs by SRB assay; settings: RXF 393, 48 h; summary of the method: as §1
[8] = test system: SK-OV-3; experiment: Cytotoxicity against human SKOV3 cells after 48 hrs by SRB assay; settings: SK-OV-3, 48 h; summary of the method: as §1
[9] = test system: NCI/ADR-RES; experiment: Cytotoxicity against human NCI/ADR-RES cells after 48 hrs by SRB assay; settings: for CC50: read-out: LC50 (the source's name); summary of the method: as §1
[10] = test system: OVCAR-8; experiment: Cytotoxicity against human OVCAR8 cells after 48 hrs by SRB assay; settings: OVCAR-8, 48 h; summary of the method: as §1
[11] = test system: IGROV-1; experiment: Cytotoxicity against human IGROV1 cells after 48 hrs by SRB assay; settings: IGROV-1, 48 h; summary of the method: as §1
[12] = test system: UACC-62; experiment: Cytotoxicity against human UACC62 cells after 48 hrs by SRB assay; settings: UACC-62, 48 h; for CC50: read-out: LC50 (the source's name); summary of the method: as §2
[13] = test system: SK-MEL-5; experiment: Cytotoxicity against human SK-MEL-5 cells after 48 hrs by SRB assay; settings: SK-MEL-5, 48 h; summary of the method: as §1
[14] = test system: MDA-MB-435; experiment: Cytotoxicity against human MDA-MB-435 cells after 48 hrs by SRB assay; settings: MDA-MB-435, 48 h; summary of the method: as §1
[15] = test system: M14; experiment: Cytotoxicity against human M14 cells after 48 hrs by SRB assay; settings: M14, 48 h; for CC50: read-out: LC50 (the source's name); summary of the method: as §1
[16] = test system: Malme-3M; experiment: Cytotoxicity against human MALME-3M cells after 48 hrs by SRB assay; summary of the method: as §1
[17] = test system: U-251; experiment: Cytotoxicity against human U251 cells after 48 hrs by SRB assay; settings: U-251, 48 h; for CC50: read-out: LC50 (the source's name); summary of the method: as §2
[18] = test system: LOX IMVI; experiment: Cytotoxicity against human LOXIMVI cells after 48 hrs by SRB assay; summary of the method: as §1
[19] = test system: SF-539; experiment: Cytotoxicity against human SF539 cells after 48 hrs by SRB assay; settings: SF-539, 48 h; for CC50: read-out: LC50 (the source's name); summary of the method: as §1
[20] = test system: SF-295; experiment: Cytotoxicity against human SF295 cells after 48 hrs by SRB assay; settings: SF-295, 48 h; summary of the method: as §1
[21] = test system: SF-268; experiment: Cytotoxicity against human SF268 cells after 48 hrs by SRB assay; settings: SF-268, 48 h; summary of the method: as §1
[22] = test system: KM12; experiment: Cytotoxicity against human KM12 cells after 48 hrs by SRB assay; settings: KM12, 48 h; summary of the method: as §1
[23] = test system: HCT-15; experiment: Cytotoxicity against human HCT15 cells after 48 hrs by SRB assay; settings: HCT-15, 48 h; summary of the method: as §1
[24] = test system: HT-29; experiment: Cytotoxicity against human HT-29 cells after 48 hrs by SRB assay; settings: HT-29, 48 h; summary of the method: as §1
[25] = test system: HCT-116; experiment: Cytotoxicity against human HCT116 cells after 48 hrs by SRB assay; settings: HCT-116, 48 h; summary of the method: as §1
[26] = test system: HCC 2998; experiment: Cytotoxicity against human HCC2998 cells after 48 hrs by SRB assay; settings: HCC 2998, 48 h; summary of the method: as §1
[27] = test system: COLO 205; experiment: Cytotoxicity against human COLO205 cells after 48 hrs by SRB assay; settings: COLO 205, 48 h; summary of the method: as §1
[28] = test system: NCI-H460; experiment: Cytotoxicity against human NCI-H460 cells after 48 hrs by SRB assay; settings: NCI-H460, 48 h; summary of the method: as §1
[29] = test system: NCI-H226; experiment: Cytotoxicity against human NCI-H226 cells after 48 hrs by SRB assay; settings: NCI-H226, 48 h; summary of the method: as §1
[30] = test system: SR; experiment: Cytotoxicity against human SR cells after 48 hrs by SRB assay; summary of the method: as §2
[31] = test system: A549; experiment: Cytotoxicity against human A549/ATCC cells after 48 hrs by SRB assay; settings: A549, 48 h; for CC50: read-out: LC50 (the source's name); summary of the method: as §1
[32] = test system: RPMI-8226; experiment: Cytotoxicity against human RPMI8226 cells after 48 hrs by SRB assay; settings: RPMI-8226, 48 h; summary of the method: as §1

With COc1ccc(C2CC(c3ccc(Nc4ccnc5cc(Cl)ccc45)cc3)=NN2C=O)cc1 (stereo not given) the inhibition at 20 µg/mL [1] was 0%, the GI50 [2] was 1 µM and the LC50 [2] was greater than 100 µM. It also gave a GI50 [3] of 10.9 µM, an LC50 (50% net cell kill vs time zero) [3] greater than 100 µM and a GI50 [4] of 1.38 µM. For the same compound, the LC50 (concentration giving 50% cell kill relative to time zero) [4] was greater than 100 µM, the GI50 [5] was 12.6 µM and the LC50 (50% net cell kill relative to time zero) [5] was greater than 100 µM. The GI50 [6] was greater than 100 µM, the LC50 [6] was greater than 100 µM and the GI50 [7] was 11.6 µM. For the same compound, the LC50 (concentration killing 50% of cells) [7] was greater than 100 µM, the GI50 [8] was greater than 100 µM and the LC50 (concentration killing 50% of cells) [8] was greater than 100 µM. The GI50 [9] was 7.04 µM, the CC50 [9] was greater than 100 µM and the GI50 [10] was 69.8 µM. It also gave an LC50 (50% net cell kill) [10] greater than 100 µM, a GI50 [11] of 43.1 µM and an LC50 (concentration killing 50% of cells relative to time zero) [11] greater than 100 µM. For the same compound, the GI50 [12] was 5.99 µM, the CC50 [12] was greater than 100 µM and the GI50 [13] was 0.62 µM. It also gave an LC50 (concentration killing 50% of cells present at time zero) [13] greater than 100 µM, a GI50 [14] of 1.72 µM and an LC50 [14] greater than 100 µM. It also gave a GI50 [15] of 7.67 µM, a CC50 [15] greater than 100 µM and an LC50 [16] greater than 100 µM. For the same compound, the GI50 [17] was 1.5 µM, the CC50 [17] was greater than 100 µM and the GI50 [18] was 2.32 µM. The LC50 [18] was greater than 100 µM, the GI50 [19] was greater than 100 µM and the CC50 [19] was greater than 100 µM. For the same compound, the GI50 [20] was 24.8 µM, the LC50 [20] was greater than 100 µM and the GI50 [21] was greater than 100 µM. For the same compound, the LC50 [21] was greater than 100 µM, the GI50 [22] was 16.5 µM and the LC50 (concentration killing 50% of cells) [22] was greater than 100 µM. For the same compound, the GI50 [23] was 2.97 µM, the LC50 (concentration killing 50% of cells relative to time zero) [23] was greater than 100 µM and the GI50 [24] was 3.81 µM. For the same compound, the LC50 [24] was greater than 100 µM, the GI50 [25] was 9.97 µM and the LC50 [25] was greater than 100 µM. It also gave a GI50 [26] of 18.1 µM, an LC50 [26] greater than 100 µM and a GI50 [27] of 3.56 µM. The LC50 [27] was greater than 100 µM, the GI50 [28] was greater than 100 µM and the LC50 [28] was greater than 100 µM. It also gave a GI50 [29] greater than 100 µM, an LC50 (50% lethal concentration) [29] greater than 100 µM and a GI50 [30] of 2.83 µM. It also gave an LC50 [30] greater than 100 µM, a GI50 [31] of 50.3 µM and a CC50 [31] greater than 100 µM. The GI50 [32] was 2.71 µM and the LC50 (concentration killing 50% of cells) [32] was greater than 100 µM.

In the case of COc1cc(C2CC(c3ccc(Nc4ccnc5cc(Cl)ccc45)cc3)=NN2C=O)cc(OC)c1OC (stereo not given), the inhibition at 20 µg/mL [1] is reported as 5.8%, the GI50 [2] is reported as 1.83 µM and the LC50 [2] is reported as 40.9 µM. The GI50 [3] was 1.91 µM, the LC50 (50% net cell kill vs time zero) [3] was 8.23 µM and the GI50 [4] was 2.33 µM. It also gave an LC50 (concentration giving 50% cell kill relative to time zero) [4] greater than 100 µM, a GI50 [5] of 4.37 µM and an LC50 (50% net cell kill relative to time zero) [5] greater than 100 µM. For the same compound, the GI50 [6] was 5.47 µM, the LC50 [6] was greater than 100 µM and the GI50 [7] was 2.22 µM. For the same compound, the LC50 (concentration killing 50% of cells) [7] was greater than 100 µM, the GI50 [8] was 3.36 µM and the LC50 (concentration killing 50% of cells) [8] was 55.8 µM. The GI50 [9] was 7.88 µM, the CC50 [9] was greater than 100 µM and the GI50 [10] was 9.98 µM. It also gave an LC50 (50% net cell kill) [10] greater than 100 µM, a GI50 [11] of 22.3 µM and an LC50 (concentration killing 50% of cells relative to time zero) [11] greater than 100 µM. For the same compound, the GI50 [12] was 2.2 µM, the CC50 [12] was 59.3 µM and the GI50 [13] was 1.98 µM. The LC50 (concentration killing 50% of cells present at time zero) [13] was 35.5 µM, the GI50 [14] was 2.1 µM and the LC50 [14] was greater than 100 µM. The GI50 [15] was 3.75 µM, the CC50 [15] was 48.3 µM and the GI50 [16] was 3.2 µM. It also gave an LC50 [16] greater than 100 µM, a GI50 [17] of 2.06 µM and a CC50 [17] of 19.4 µM. For the same compound, the GI50 [18] was 1.89 µM, the LC50 [18] was 7.83 µM and the GI50 [19] was 2.75 µM. The CC50 [19] was 37.6 µM, the GI50 [20] was 5.63 µM and the LC50 [20] was greater than 100 µM. It also gave a GI50 [21] of 28 µM, an LC50 [21] greater than 100 µM and a GI50 [22] of 5.87 µM. For the same compound, the LC50 (concentration killing 50% of cells) [22] was greater than 100 µM, the GI50 [23] was 3.56 µM and the LC50 (concentration killing 50% of cells relative to time zero) [23] was greater than 100 µM. The GI50 [24] was 2.83 µM, the LC50 [24] was greater than 100 µM and the GI50 [25] was 3.21 µM. It also gave an LC50 [25] greater than 100 µM, a GI50 [26] of 5.52 µM and an LC50 [26] greater than 100 µM. The GI50 [27] was 3.73 µM, the LC50 [27] was greater than 100 µM and the GI50 [28] was 4.42 µM. The LC50 [28] was greater than 100 µM, the GI50 [29] was 34.5 µM and the LC50 (50% lethal concentration) [29] was greater than 100 µM. It also gave a GI50 [30] of 2.58 µM, an LC50 [30] greater than 100 µM and a GI50 [31] of 6.9 µM. It also gave a CC50 [31] greater than 100 µM, a GI50 [32] of 2.56 µM and an LC50 (concentration killing 50% of cells) [32] greater than 100 µM.
